The values that follow come from ChEMBL document CHEMBL1155079, “N-Hydroxypyrazolyl glycine derivatives as selective N-methyl-D-aspartic acid receptor ligands” (J Med Chem, 2008).

Assay [1] can be described thus: Displacement of [3H]AMPA from AMPA receptor in rat cortical synaptosome. The class given is tissue-based, Brain. Summed up: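 Binding to rat cortical synaptosome membranes using 5 nM [3H]AMPA (45.5 Ci/mmol) as radioligand.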
A general note: Loss of bound radioactivity is the signal in a displacement assay; it reports binding, not function.

The nature of assay [2]: Displacement of [3H]KAIN from KA receptor in rat cortical synaptosome. The class given is tissue-based, Brain.
Assay [3] deals with Glutamate NMDA receptor. Kind of assay: Displacement of [3H]CGP39653 from NMDA receptor in rat cortical synaptosome. The class given is tissue-based, Brain.
The target in assay [4] is Glutamate NMDA receptor; Grin1/Grin2a (Rattus norvegicus, UniProt P35439+Q00959). Kind of assay: (§1) Activity at rat recombinant NR1/NR2A receptor expressed in Xenopus oocytes assessed as effect on glutamate-induced current by two voltage clamp electrophysiology. It counts as cell-based, Oocyte. Summed up: (§2)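 Two-electrode voltage clamp on Xenopus oocytes injected with cRNA for NR1 plus the named NR2 subunit. Holding potential −60 to −40 mV. Continuous perfusion at 23 °C with 90 NaCl, 0.5 BaCl2, 1 KCl, 0.01 EDTA, 10 HEPES (mM), pH 7.6, with 20 μM glycine present throughout. Concentration–response data from each oocyte fitted to the Hill equation; mean ± SEM of logEC50 and nH.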

Assay [5] addresses T1, Glutamate NMDA receptor; Grin1/Grin2a (Rattus norvegicus) (UniProt P35439+Q00959). Kind of assay: Activity at rat recombinant NR1/NR2A receptor expressed in Xenopus oocytes by two voltage clamp electrophysiology relative to glutamate. The following applies: Oocyte. It counts as cell-based. Summed up: (§3)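 Two-electrode voltage clamp on Xenopus oocytes injected with cRNA for NR1 plus the named NR2 subunit. Holding potential −60 to −40 mV. Continuous perfusion at 23 °C with 90 NaCl, 0.5 BaCl2, 1 KCl, 0.01 EDTA, 10 HEPES (mM), pH 7.6, with 20 μM glycine present throughout. Concentration–response data from each oocyte fitted to the Hill equation; mean ± SEM of logEC50 and nH. Relative Imax = fitted agonist Imax / maximal glutamate response in the same recording.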

Assay [6] has as its target Glutamate NMDA receptor; Grin1/Grin2b (Rattus norvegicus, UniProt P35439+Q00960). As to the kind of experiment: Activity at rat recombinant NR1/NR2B receptor expressed in Xenopus oocytes assessed as effect on glutamate-induced current by two voltage clamp electrophysiology. It counts as cell-based, Oocyte. The essentials: as §2
Assay [7] addresses Ionotropic glutamate receptor NMDA 1/2D (Rattus norvegicus, UniProt P35439+Q62645). Kind of assay: Activity at rat NR1/NR2D receptor expressed in Xenopus oocytes assessed as effect on glutamate-induced current by two voltage clamp electrophysiology. The class given is cell-based, Oocyte. Summed up: as §2
For assay [8], the target named is Glutamate NMDA receptor; Grin1/Grin2b (Rattus norvegicus) (UniProt P35439+Q00960). As to the kind of experiment: Activity at rat recombinant NR1/NR2B receptor expressed in Xenopus oocytes by two voltage clamp electrophysiology relative to glutamate. The class given is cell-based. The settings on record: Oocyte. Summed up: as §3
In assay [9] the target is Glutamate NMDA receptor; Grin1/Grin2c (Rattus norvegicus, UniProt P35439+Q00961). Kind of assay: Activity at rat recombinant NR1/NR2C receptor expressed in Xenopus oocytes assessed as effect on glutamate-induced current by two voltage clamp electrophysiology. It counts as cell-based, Oocyte. The essentials: as §2
Assay [10] addresses Glutamate NMDA receptor; Grin1/Grin2c (Rattus norvegicus) (UniProt P35439+Q00961). Kind of assay: Activity at rat recombinant NR1/NR2C receptor expressed in Xenopus oocytes by two voltage clamp electrophysiology relative to glutamate. It counts as cell-based. The settings on record: Oocyte. The essentials: as §3
For assay [11], the target named is Ionotropic glutamate receptor NMDA 1/2D (Rattus norvegicus) (UniProt P35439+Q62645). As to the kind of experiment: Activity at rat NR1/NR2D receptor expressed in Xenopus oocytes by two voltage clamp electrophysiology relative to glutamate. The class given is cell-based. The following applies: Oocyte. The essentials: as §3
Assay [12] has as its target T1, Glutamate NMDA receptor; Grin1/Grin2a (Rattus norvegicus). The description is as §1. It counts as cell-based. The following applies: Oocyte. The essentials: as §2

Active and inactive are the calls of the source. No cut-off for these calls is given here. Bounds are passed on as bounds.

As a reminder, the IC50 is the concentration that inhibits the measured activity by half. High values mean weaker potency, low ones greater potency. As a reminder, the Ki is the dissociation constant of the complex between target and ligand, obtained from inhibition or displacement. Usually EC50 stands for the concentration giving half of the maximal effect. For `CCc1cnn(O)c1C(N)C(=O)O` (racemic), the IC50 in assay [1] and in assay [2] was more than 100 µM each time. Further, in [3], the Ki amounted to 13 µM. The EC50 in assay [4] worked out at 47 µM; in assay [6], 68 µM; in assay [7], 43 µM; in assay [9] it was 91 µM. For the same compound, the Imax was found to be 0.05 in assay [5], 0.45 in assay [8], 0.52 in assay [10] and 0.7 in assay [11].

For the compound `Cc1cnn(O)c1[C@H](N)C(=O)O`, the IC50 in assay [1] and in [2] was more than 100 µM each time. In [3], this compound came in with a Ki of more than 100 µM.

Take `N[C@H](C(=O)O)c1ccnn1O`: the IC50 in [1] and in assay [2] was more than 100 µM each time. Besides, in assay [3], the Ki is more than 100 µM.

As to `Cc1cnn(O)c1[C@@H](N)C(=O)O`, the IC50 in assay [1] and in assay [2] was more than 100 µM each time. In assay [3], this compound gave an inhibition constant Ki of 2.2 µM. In addition, the half-maximal effective concentration (EC50) in [6] was 36 µM. Also, in assay [8], the Imax stood at 0.23.

Regarding `Cc1cnn(O)c1C(N)C(=O)O` (racemic), the IC50 in [1] and in assay [2] was more than 100 µM each time. The Ki in assay [3] was 22 µM.

Consider `CCc1cnn(O)c1[C@@H](N)C(=O)O`, for which the 50% inhibitory concentration (IC50) in [1] and in assay [2] was more than 100 µM each time. Further, the affinity in assay [3], expressed as Ki, was 4.4 µM. Further, the half-maximal effective concentration (EC50) in [6] is 34 µM. Also, in [8], the Imax stood at 0.46.

With `CC(C)c1cnn(O)c1[C@@H](N)C(=O)O`, the half-inhibitory concentration (IC50) in assay [1] and in assay [2] was more than 100 µM each time. Moreover, in assay [3], the affinity corresponds to a Ki of 13 µM.

For the compound `N[C@@H](C(=O)O)c1c(Cl)cnn1O`, in assay [3], affinity was put at a Ki of 2.9 µM. In addition, the concentration for a half-maximal effect (EC50) in assay [6] stood at 58 µM. Moreover, in [8], the Imax turned out to be 0.33.

In the case of `NC(C(=O)O)c1c(Cl)cnn1O` (racemic), the IC50 in [1] and in assay [2] was more than 100 µM each time. The compound also yielded a Ki in [3] of 2.9 µM. For the same compound, the EC50 in assay [4] stood at 565 µM; in [6] it was 149 µM; in assay [7], 152 µM; in assay [9], 255 µM. Moreover, the Imax in assay [5] came to 0.07; in assay [8] it was 0.29; in [10] it was 0.55; in assay [11], 0.73.

On to `CC(C)c1cnn(O)c1[C@H](N)C(=O)O`, for which the half-maximal inhibitory concentration (IC50) in assay [1] and in assay [2] was more than 100 µM each time. This compound yielded a Ki in assay [3] of more than 100 µM.

Turning to `N[C@H](C(=O)O)c1c(Cl)cnn1O`, the 50% inhibitory concentration (IC50) in [1] and in [2] was more than 100 µM each time. In [3], the Ki worked out at 25 µM.

`N[C@@H](C(=O)O)c1ccnn1O`: the IC50 in assay [1] and in assay [2] was more than 100 µM throughout. Moreover, the Ki in [3] is 2.2 µM. Further, in assay [6], the EC50 was 14 µM. Further, the Imax in assay [8] was 0.61.

Regarding `CN[C@H](CC(=O)O)C(=O)O` [N-METHYL-D-ASPARTIC ACID (NMDA)], the half-maximal effective concentration (EC50) in assay [4] is 75 µM; in assay [6], 22 µM; in assay [7] it was 8.3 µM; in assay [9] it was 23 µM. Also, the Imax in assay [5] amounted to 0.9; in assay [8] it was 0.77; in assay [10] it was 0.73; in assay [11], 0.8.

`CC(C)c1cnn(O)c1C(N)C(=O)O` (racemic): the IC50 in [1] and in assay [2] was more than 100 µM throughout. This compound gave a Ki in [3] of 20 µM.

Take `CCCc1cnn(O)c1C(N)C(=O)O` (racemic): the concentration for half-maximal inhibition (IC50) in [1] and in assay [2] was more than 100 µM each time. Also, the inhibition constant Ki in assay [3] is 14 µM. The result in [12] and in assay [5] was inactive. Also, the half-maximal effective concentration (EC50) is 105 µM in assay [6], 153 µM in assay [7] and 429 µM in assay [9]. Besides, the Imax in [8] stood at 0.06; in assay [10] it was 0.22; in assay [11], 0.37.

Take `CCCc1cnn(O)c1[C@H](N)C(=O)O`: the half-inhibitory concentration (IC50) in assay [1] and in assay [2] was more than 100 µM throughout. Moreover, the Ki in assay [3] was more than 100 µM.

Regarding `CCc1cnn(O)c1[C@H](N)C(=O)O`, the 50% inhibitory concentration (IC50) in assay [1] and in [2] was more than 100 µM each time. Moreover, the inhibition constant (Ki) in [3] was more than 100 µM.

With `CCCc1cnn(O)c1[C@@H](N)C(=O)O`, the IC50 in [1] and in assay [2] was more than 100 µM each time. The compound also came in with a Ki in assay [3] of 6.9 µM. Also, in assay [6], the concentration giving a half-maximal response (EC50) turned out to be 63 µM. In addition, the Imax in assay [8] came to 0.09.

With `NC(C(=O)O)c1ccnn1O` (racemic), the IC50 in assay [1] and in assay [2] was more than 100 µM each time. For the same compound, the inhibition constant Ki in assay [3] worked out at 10 µM. The EC50 in [4] turned out to be 82 µM; in assay [6] it was 48 µM; in [9], 54 µM. Further, the Imax in assay [5] is 0.45; in [8], 0.58; in assay [10] it was 0.52.
